Laboratory results from ChEMBL document CHEMBL4325842, “Design, synthesis, and biological evaluation of novel aminopyrimidinylisoindolines as AXL kinase inhibitors” (Bioorg Med Chem Lett, 2018).

Legend:
OVCAR-3 = assay: Antiproliferative activity against human OVCAR3 cells after 2 days by spectrophotometric analysis; type: functional; conditions: OVCAR-3, 48 h
In short: (§1)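 Cells from ATCC were kept in RPMI 1640 with 5% FBS. They were exposed to graded concentrations in DMSO/RPMI for 48 h at 37 C under 5% CO2, then fixed with 50% trichloroacetic acid. Cellular protein was read at 540 nm at time zero and at 48 h, with and without compound. TGI (100% growth inhibition) was taken from the concentration-response curve.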

HeLa = assay: Antiproliferative activity against human HeLa cells after 2 days by spectrophotometric analysis; type: functional; conditions: 48 h; in short: as §1
[1] = molecular target: T1, Tyrosine-protein kinase receptor UFO (Homo sapiens, UniProt P30530); assay: Inhibition of N-terminal His-tagged recombinant human AXL (473 to end amino acids) expressed by baculovirus in Sf9 cells using axltide substrate and ATP by ADP-Glo luminescence assay
T1 sequence (P30530 whole entry): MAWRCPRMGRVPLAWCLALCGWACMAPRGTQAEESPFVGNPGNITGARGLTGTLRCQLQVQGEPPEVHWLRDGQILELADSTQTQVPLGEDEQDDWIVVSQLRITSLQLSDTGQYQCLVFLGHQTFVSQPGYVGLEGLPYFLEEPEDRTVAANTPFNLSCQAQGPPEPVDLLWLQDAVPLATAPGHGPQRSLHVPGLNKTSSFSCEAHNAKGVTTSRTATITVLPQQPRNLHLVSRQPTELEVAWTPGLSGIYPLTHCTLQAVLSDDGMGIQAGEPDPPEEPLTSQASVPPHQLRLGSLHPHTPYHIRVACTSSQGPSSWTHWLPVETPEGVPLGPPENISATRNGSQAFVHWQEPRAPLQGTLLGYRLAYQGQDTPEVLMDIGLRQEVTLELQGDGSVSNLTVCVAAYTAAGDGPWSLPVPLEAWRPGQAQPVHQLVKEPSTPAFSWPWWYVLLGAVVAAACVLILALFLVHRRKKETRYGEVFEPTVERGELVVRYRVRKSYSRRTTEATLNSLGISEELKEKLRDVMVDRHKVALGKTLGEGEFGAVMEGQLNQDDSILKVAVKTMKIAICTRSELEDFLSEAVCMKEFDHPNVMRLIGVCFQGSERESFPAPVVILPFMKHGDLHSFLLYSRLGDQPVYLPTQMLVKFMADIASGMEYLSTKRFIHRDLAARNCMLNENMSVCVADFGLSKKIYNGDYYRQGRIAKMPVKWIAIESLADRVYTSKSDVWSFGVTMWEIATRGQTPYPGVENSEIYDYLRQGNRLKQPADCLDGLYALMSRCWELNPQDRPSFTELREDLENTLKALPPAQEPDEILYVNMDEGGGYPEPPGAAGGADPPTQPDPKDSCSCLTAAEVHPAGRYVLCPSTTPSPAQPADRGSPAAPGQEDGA

A549 = assay: Antiproliferative activity against human A549 cells after 2 days by spectrophotometric analysis; type: functional; conditions: A549, 48 h
HepG2 = assay: Antiproliferative activity against human HepG2 cells after 2 days by spectrophotometric analysis; type: functional; conditions: HepG2, 48 h
U-87 MG = assay: Antiproliferative activity against human U87MG cells after 2 days by spectrophotometric analysis; type: functional, U-87MG ATCC; conditions: 48 h

SMILES | GI50 (OVCAR-3) | GI50 (HeLa) | IC50 [1] | GI50 (A549) | GI50 (HepG2) | GI50 (U-87 MG)
Cc1cc(Cl)ccc1Nc1ncc(C(F)(F)F)c(N2Cc3cccc(N(C)S(C)(=O)=O)c3C2)n1 | > 30 µM | 17.4 µM | > 20 µM | 25.5 µM | 19.6 µM | 28.3 µM
CN(c1ncccc1CNc1nc(Nc2ccc3c(c2)CC(=O)N3)ncc1C(F)(F)F)S(C)(=O)=O | 1.8 µM | 1.7 µM |  | 2.1 µM | 1.2 µM | 3.7 µM
CN(c1cccc2c1CN(c1nc(Nc3ccc(Cl)c(C(F)(F)F)c3)ncc1C(F)(F)F)C2)S(C)(=O)=O | > 50 µM | 11.1 µM | > 20 µM | 15.2 µM | 16 µM | > 30 µM
CN(c1cccc2c1CN(c1nc(Nc3ccc(C(F)(F)F)cc3)ncc1C(F)(F)F)C2)S(C)(=O)=O | > 30 µM | > 30 µM | > 20 µM | > 30 µM | > 30 µM | > 30 µM
CN(c1cccc2c1CN(c1nc(Nc3cccc(C(F)(F)F)c3)ncc1C(F)(F)F)C2)S(C)(=O)=O | > 30 µM | 5.3 µM |  | > 30 µM | > 30 µM | > 30 µM
Cc1ccc(Nc2ncc(C(F)(F)F)c(N3Cc4cccc(N(C)S(C)(=O)=O)c4C3)n2)c(C)c1 | > 30 µM | 10.6 µM |  | 20.7 µM | 19.1 µM | > 30 µM
CN(c1cccc2c1CN(c1nc(Nc3cccc(Oc4ccccc4)c3)ncc1C(F)(F)F)C2)S(C)(=O)=O | 24.9 µM | 4.3 µM |  | 19 µM | 23 µM | 19.5 µM
COc1ccc(C(F)(F)F)cc1Nc1ncc(C(F)(F)F)c(N2Cc3cccc(N(C)S(C)(=O)=O)c3C2)n1 | > 30 µM | 17.2 µM | > 20 µM | > 30 µM | > 30 µM | > 30 µM
CN(c1cccc2c1CN(c1nc(Nc3ccccc3N3CCOCC3)ncc1C(F)(F)F)C2)S(C)(=O)=O | > 50 µM | 23.9 µM | > 20 µM | > 30 µM | > 30 µM | > 30 µM
COc1cc(N2CCN(C(C)=O)CC2)ccc1Nc1ncc(C(F)(F)F)c(N2Cc3cccc(N(C)S(C)(=O)=O)c3C2)n1 | 1.6 µM | 1.3 µM |  | 3.3 µM | 3.8 µM | 4.7 µM
CN(c1cccc2c1CN(c1nc(Nc3ccc(N4CCOCC4)cc3)ncc1C(F)(F)F)C2)S(C)(=O)=O | 2.4 µM | 0.79 µM |  | 2.5 µM | 1.9 µM | 6.8 µM
CN(c1cccc2c1CN(c1nc(Nc3cc(C(F)(F)F)cc(C(F)(F)F)c3)ncc1C(F)(F)F)C2)S(C)(=O)=O | > 30 µM | 9.2 µM | > 20 µM | > 30 µM | 10.3 µM | 16.8 µM
CN(c1cccc2c1CN(c1nc(Nc3ccc4c(c3)OCO4)ncc1C(F)(F)F)C2)S(C)(=O)=O | > 30 µM | 6.3 µM |  | 12.1 µM | 9.8 µM | > 30 µM
CN(c1cccc2c1CN(c1nc(Nc3ccc(Nc4ccccc4)cc3)ncc1C(F)(F)F)C2)S(C)(=O)=O | > 50 µM | 7.3 µM | > 20 µM | 6.2 µM | 8.6 µM | 29.8 µM
COc1ccc(Nc2ncc(C(F)(F)F)c(N3Cc4cccc(N(C)S(C)(=O)=O)c4C3)n2)cc1C(F)(F)F | > 30 µM | 14 µM | > 20 µM | > 30 µM | > 30 µM | 29.4 µM
Cc1ccc(Nc2ncc(C(F)(F)F)c(N3Cc4cccc(N(C)S(C)(=O)=O)c4C3)n2)c(Cl)c1 | > 30 µM | 10.9 µM | > 20 µM | > 30 µM | > 30 µM | > 30 µM

Second part, the compound after the results:

GI50 (OVCAR-3) | GI50 (HeLa) | IC50 [1] | GI50 (A549) | GI50 (HepG2) | GI50 (U-87 MG) | SMILES
> 30 µM | 5.1 µM |  | > 30 µM | 22.1 µM | > 30 µM | COc1cc(Nc2ncc(C(F)(F)F)c(N3Cc4cccc(N(C)S(C)(=O)=O)c4C3)n2)cc(C(F)(F)F)c1
> 30 µM | 16.5 µM | > 20 µM | 7.3 µM | 25.6 µM | 6.2 µM | COc1cc(Nc2ncc(C(F)(F)F)c(N3Cc4cccc(N(C)S(C)(=O)=O)c4C3)n2)c(OC)cc1Cl
21.5 µM | 4.3 µM | > 30 µM | 6.7 µM | 9.9 µM | 5.5 µM | CN(c1cccc2c1CN(c1nc(Nc3cc(Cl)cc(C(F)(F)F)c3)ncc1C(F)(F)F)C2)S(C)(=O)=O
> 30 µM | > 30 µM | > 20 µM | > 30 µM | > 30 µM | > 30 µM | Cc1ccc(Nc2ncc(C(F)(F)F)c(N3Cc4cccc(N(C)S(C)(=O)=O)c4C3)n2)cc1C
> 30 µM | > 30 µM | > 20 µM | > 30 µM | > 30 µM | > 30 µM | Cc1cc(C)cc(Nc2ncc(C(F)(F)F)c(N3Cc4cccc(N(C)S(C)(=O)=O)c4C3)n2)c1
0.63 µM | 7 µM |  | 24.8 µM | 1.8 µM | > 30 µM | COc1cc(Nc2ncc(C(F)(F)F)c(N3Cc4cccc(N(C)S(C)(=O)=O)c4C3)n2)cc(OC)c1
> 30 µM | 6.5 µM |  | > 30 µM | 16.8 µM | > 30 µM | Cc1cc(F)ccc1Nc1ncc(C(F)(F)F)c(N2Cc3cccc(N(C)S(C)(=O)=O)c3C2)n1
